The source made the active and inactive calls. The rule behind the calls is not given here.

As a reminder, the pKa is the negative logarithm of the acid dissociation constant. One may read the EC50 as the concentration at which the effect is half-maximal. Broadly, the IC50 is the concentration that gives 50% inhibition.

Series [1] deals with Transient receptor potential cation channel subfamily A member 1 (Homo sapiens), O75762 [F909A]. Put plainly: Agonist activity at human TRPA1 Phe909Ala mutant expressed in HEK293 cells assessed as Ca2+ influx at 100 uM by fluorescence assay. Format: cell-based. In short, it runs like this: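 HEK293 cells stably expressing hTRPA1 point mutants, made by FuGENE 6 transfection, G418 (0.5 mg ml-1) selection and single-cell cloning, grown in DMEM with 25 mM HEPES, 10% FBS and geneticin. Ca2+ influx was read by Fluo dye fluorescence at room temperature, with calcimycin added at the end. Response was ΔRFU as % of calcimycin, with the DMSO vehicle subtracted.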
Transient receptor potential cation channel subfamily A member 1 (Homo sapiens), O75762 [F909A], sequence (O75762 whole entry F909A): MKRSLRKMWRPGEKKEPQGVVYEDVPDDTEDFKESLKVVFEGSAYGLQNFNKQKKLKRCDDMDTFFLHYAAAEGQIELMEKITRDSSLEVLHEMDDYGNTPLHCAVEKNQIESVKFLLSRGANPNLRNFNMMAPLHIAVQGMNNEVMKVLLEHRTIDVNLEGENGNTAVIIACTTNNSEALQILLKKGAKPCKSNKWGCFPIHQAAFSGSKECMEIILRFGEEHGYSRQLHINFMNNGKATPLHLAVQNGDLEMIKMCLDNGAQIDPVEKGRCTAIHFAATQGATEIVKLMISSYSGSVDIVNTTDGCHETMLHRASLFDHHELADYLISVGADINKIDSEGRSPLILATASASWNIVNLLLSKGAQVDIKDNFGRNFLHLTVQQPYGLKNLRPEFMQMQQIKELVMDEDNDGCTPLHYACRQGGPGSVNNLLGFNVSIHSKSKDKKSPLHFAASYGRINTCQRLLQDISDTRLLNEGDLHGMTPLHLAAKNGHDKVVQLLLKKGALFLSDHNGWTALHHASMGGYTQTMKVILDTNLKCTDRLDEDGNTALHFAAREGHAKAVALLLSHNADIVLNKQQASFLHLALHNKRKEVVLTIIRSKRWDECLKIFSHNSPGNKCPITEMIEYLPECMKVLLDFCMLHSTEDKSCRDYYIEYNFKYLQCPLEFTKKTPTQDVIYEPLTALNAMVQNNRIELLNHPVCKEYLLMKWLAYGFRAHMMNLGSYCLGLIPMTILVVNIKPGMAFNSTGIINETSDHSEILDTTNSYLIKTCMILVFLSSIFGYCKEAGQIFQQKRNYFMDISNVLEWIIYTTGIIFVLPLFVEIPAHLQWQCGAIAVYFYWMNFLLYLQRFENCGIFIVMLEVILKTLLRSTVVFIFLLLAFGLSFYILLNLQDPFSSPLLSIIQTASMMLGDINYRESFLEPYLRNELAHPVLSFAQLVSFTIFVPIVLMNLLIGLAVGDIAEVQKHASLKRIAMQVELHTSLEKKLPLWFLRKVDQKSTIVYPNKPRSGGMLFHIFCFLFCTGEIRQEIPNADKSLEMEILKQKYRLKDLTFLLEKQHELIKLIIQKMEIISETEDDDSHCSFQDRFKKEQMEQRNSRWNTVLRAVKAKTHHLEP

Series [2] concerns the target T1, Transient receptor potential cation channel subfamily M member 8 (Homo sapiens, UniProt Q7Z2W7). Put plainly: Antagonist activity at human TRPM8 expressed in HEK293 cells assessed as increase in calcium influx at 3 uM incubated for 10 mins prior to WS5 challenge by Fluo-4-AM dye based fluorescence assay relative to WS5. Type of series: cell-based. More on the design: scale not given: the % may be the effect or the level left. The procedure, abridged: (§1)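 hTRPM8-HEK293 cells loaded with Fluo-4AM (2 µM, 45 min). Test compound pre-incubated 10 min before WS5 standard agonist. FlexStation fluorescence at 485/538 nm. ΔRFU given as % of WS5 response after DMSO vehicle subtraction. N = 3. IC50 from dose-response curves.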

The nature of series [3]: Dissociation constant, pKa of the compound at pH 7.4. Type of series: physicochemical.
The target of series [4] is T2, Transient receptor potential cation channel subfamily A member 1 (Homo sapiens, UniProt O75762). Description: Antagonist activity at human TRPA1 expressed in HEK293 cells assessed as increase in calcium influx at 3 uM incubated for 10 mins prior to CA challenge by Fluo-4-AM dye based fluorescence assay […]. Type of series: cell-based. Also noted: scale not given: the % may be the effect or the level left.
T2 sequence (O75762 whole entry): as the sequence (O75762 whole entry F909A) above, with A909F counted along it

The target in series [5] is T2, Transient receptor potential cation channel subfamily A member 1. Put plainly: Agonist activity at human TRPA1 expressed in HEK293 cells assessed as increase in calcium influx at 3 uM by Fluo-4-AM dye based fluorescence assay relative to calcimycin. Format: cell-based. In short, it runs like this: (§2)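 Stably transfected hTRPA1- or hTRPM8-HEK293 cells on poly-D-lysine plates for 48 h, loaded with Fluo-4AM (2 µM, 45 min, dark, room temperature), in isotonic HEPES buffer pH 7.4. FlexStation 240 s run: 20 s baseline, compound added, calcimycin added at 180 s. ΔRFU expressed as % calcimycin, DMSO-subtracted. Screening N = 3. Dose-response curves fitted for logEC50 (N = 3 in duplicate or triplicate).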

For series [6] the target is unchanged. Description: Agonist activity at human TRPA1 in WI38 cells assessed as increase in calcium influx by Fluo-4-AM dye based fluorescence assay. Type of series: cell-based.
The target is the same in series [7]. Description: Agonist activity at human TRPA1 expressed in HEK293 cells assessed as increase in calcium influx by Fluo-4-AM dye based fluorescence assay. Type of series: cell-based. Particulars: read-out: EC50. The procedure, abridged:
as §2

Series [8] relates to Transient receptor potential cation channel subfamily A member 1 (Homo sapiens), O75762 [F909A]. Put plainly: Agonist activity at human TRPA1 Phe909Ala mutant expressed in HEK293 cells assessed as Ca2+ influx at 30 uM by fluorescence assay. Type of series: cell-based. In short, it runs like this: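 HEK293 cells stably expressing hTRPA1 point mutants (C621A, F909A or F944A), single-cell cloned under G418 selection. Cells plated on poly-D-lysine for 48 h, loaded with Fluo-4AM 2 µM for 45 min at room temperature. FlexStation read (ex 485/em 538 nm): 20 s baseline, compound added, calcimycin added at 180 s. Response expressed as % calcimycin from ΔRFU, vehicle-subtracted, and compared with wild-type hTRPA1 cells.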

The target in series [9] is T2, Transient receptor potential cation channel subfamily A member 1. Put plainly: Antagonist activity at human TRPA1 expressed in HEK293 cells assessed as increase in calcium influx at 100 uM incubated for 10 mins prior to CA addition by Fluo-4-AM dye based fluorescence assay relative to CA. More on the design: scale not given: the % may be the effect or the level left. Format: cell-based. The procedure, abridged: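 hTRPA1-HEK293 cells loaded with Fluo-4AM (2 µM). Compound pre-incubated 10 min, then cinnamaldehyde standard agonist added. FlexStation read, ex 485/em 538 nm. ΔRFU normalized to the CA response set at 100 % after DMSO vehicle subtraction. N = 3. logIC50 taken from dose-response fits.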

For series [10] the target is unchanged. Description: Antagonist activity at human TRPA1 expressed in HEK293 cells assessed as inhibition of CA-induced increase in calcium influx incubated for 10 mins prior to CA addition by Fluo-4-AM dye based fluorescence assayy. Type of series: cell-based.
Series [11] shares this target. Put plainly: Reversible desensitizing activity at human TRPA1 expressed in HEK293 cells assessed as CA-induced increase in Ca2+ influx up to 30 uM pretreated with compound followed by drug wash-out and CA challenge by Fluo-4-AM dye based fluorescence assay. Type of series: cell-based. In short, it runs like this: (§3)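 hTRPA1-HEK293 cells loaded with Fluo-4AM were pre-incubated with compound, then washed and resuspended in fresh assay buffer. The response to cinnamaldehyde (30 µM) was then measured by FlexStation calcium fluorescence.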

Series [12] addresses T1, Transient receptor potential cation channel subfamily M member 8. Put plainly: Agonist activity at human TRPM8 expressed in HEK293 cells assessed as increase in calcium influx at 30 uM by Fluo-4-AM dye based fluorescence assay relative to calcimycin. Format: cell-based. The procedure, abridged: as §2
Series [13] shares this target. Description: Antagonist activity at human TRPM8 expressed in HEK293 cells assessed as increase in calcium influx at 100 uM incubated for 10 mins prior to WS5 challenge by Fluo-4-AM dye based fluorescence assay relative to WS5. Format: cell-based. More on the design: scale not given: the % may be the effect or the level left. The procedure, abridged:
as §1

Series [14] deals with T2, Transient receptor potential cation channel subfamily A member 1. Put plainly: Agonist activity at human TRPA1 expressed in HEK293 cells assessed as increase in calcium influx at 30 uM by Fluo-4-AM dye based fluorescence assay relative to calcimycin. Type of series: cell-based. In short, it runs like this:
as §2

For series [15] the target is unchanged. Description: Irreversible desensitizing activity at human TRPA1 expressed in HEK293 cells assessed as CA-induced increase in Ca2+ influx at >30 uM pretreated with compound followed by drug wash-out and CA challenge by Fluo-4-AM dye based fluorescence assay. Type of series: cell-based. In short, it runs like this:
as §3

Series [16] shares this target. Description: Modulating activity at human TRPA1 expressed in HEK293 cells assessed as desensitization of CA-induced increase in Ca2+ influx at 10 uM measured within 10 mins by Fluo-4-AM dye based fluorescence assay. Format: cell-based. In short, it runs like this:
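hTRPA1-HEK293 cells with Fluo-4AM. Real-time fluorescence recorded for 10 min after compound addition (10 µM), followed by challenge with cinnamaldehyde (30 µM) to assess desensitization of the agonist response.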

In series [17] the target is T1, Transient receptor potential cation channel subfamily M member 8. Description: Agonist activity at human TRPM8 expressed in HEK293 cells assessed as increase in calcium influx at 100 uM by Fluo-4-AM dye based fluorescence assay relative to calcimycin. Format: cell-based. In short, it runs like this:
as §2

Series [18] deals with T2, Transient receptor potential cation channel subfamily A member 1. Put plainly: Reversible desensitizing activity at human TRPA1 expressed in HEK293 cells assessed as CA-induced increase in Ca2+ influx upto 10 uM pretreated with compound followed by drug wash-out and CA challenge by Fluo-4-AM dye based fluorescence assay. Format: cell-based. The procedure, abridged:
as §3

Another series is filed under the species Cavia porcellus. Description: Agonist activity at TRPA1 in Dunkin-Hartley guinea pig vagus nerve assessed as activation of vagus nerve by measuring depolarization at 100 uM […]. The procedure, abridged: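 Isolated vagus nerves from male Dunkin-Hartley guinea pigs (300-400 g, eight animals). Compound DMSO stocks diluted 1000× in Krebs-Henseleit buffer. Viability checked with capsaicin (1 µM) at the start and acrolein (300 µM) at the end. Single non-cumulative concentrations applied for 2 min each, with KH wash to baseline between them. DMSO vehicle run alike. Depolarization recorded in mV.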
(In patch-clamp work, channel activity is measured electrically.)

Series [19] concerns the target T1, Transient receptor potential cation channel subfamily M member 8. Description: Agonist activity at human TRPM8 expressed in HEK293 cells assessed as increase in calcium influx at 3 uM by Fluo-4-AM dye based fluorescence assay relative to calcimycin. Type of series: cell-based. In short, it runs like this: as §2

T1 sequence (Q7Z2W7 whole entry, looked up): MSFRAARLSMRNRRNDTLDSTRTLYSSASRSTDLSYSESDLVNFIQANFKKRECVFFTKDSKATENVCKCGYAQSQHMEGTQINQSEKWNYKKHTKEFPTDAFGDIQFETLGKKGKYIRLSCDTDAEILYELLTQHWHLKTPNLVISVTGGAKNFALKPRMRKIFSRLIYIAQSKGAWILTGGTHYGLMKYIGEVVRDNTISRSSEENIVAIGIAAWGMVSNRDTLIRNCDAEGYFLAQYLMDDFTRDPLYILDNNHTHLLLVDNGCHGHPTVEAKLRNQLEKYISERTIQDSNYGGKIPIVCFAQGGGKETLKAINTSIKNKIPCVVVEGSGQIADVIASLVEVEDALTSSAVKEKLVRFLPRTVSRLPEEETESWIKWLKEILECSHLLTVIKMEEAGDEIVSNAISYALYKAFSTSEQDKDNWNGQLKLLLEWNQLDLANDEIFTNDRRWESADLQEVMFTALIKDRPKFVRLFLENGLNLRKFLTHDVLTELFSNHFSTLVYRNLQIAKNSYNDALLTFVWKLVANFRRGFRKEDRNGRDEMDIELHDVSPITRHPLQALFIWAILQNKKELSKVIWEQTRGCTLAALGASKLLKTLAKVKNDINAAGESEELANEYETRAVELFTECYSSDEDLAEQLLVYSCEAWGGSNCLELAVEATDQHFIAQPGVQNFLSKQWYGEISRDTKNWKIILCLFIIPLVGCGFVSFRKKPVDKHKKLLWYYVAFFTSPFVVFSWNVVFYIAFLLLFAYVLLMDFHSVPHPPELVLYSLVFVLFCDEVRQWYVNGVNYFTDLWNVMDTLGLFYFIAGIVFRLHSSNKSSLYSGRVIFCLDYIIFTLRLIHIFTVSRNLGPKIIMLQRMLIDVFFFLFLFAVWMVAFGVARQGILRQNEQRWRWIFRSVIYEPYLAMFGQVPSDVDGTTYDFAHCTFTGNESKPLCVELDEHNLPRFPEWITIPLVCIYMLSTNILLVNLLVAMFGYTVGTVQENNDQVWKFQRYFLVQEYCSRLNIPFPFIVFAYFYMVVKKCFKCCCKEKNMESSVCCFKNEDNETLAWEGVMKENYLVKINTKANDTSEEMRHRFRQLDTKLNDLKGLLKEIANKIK

Consider `Cc1ccc(C(C)C)c(O)c1`, for which the result in series [1] was Active.

Take `COC(=O)c1ccccc1NC(=O)/C(C)=C/c1ccccc1`: the figures for the Activity in series [2], in [4] and in series [5] were 30%, 73% and 49%, respectively. For the same molecule, the pKa in [3] came to 13.9.

For the molecule `Cc1cccc(Nc2ccccc2C(=O)O)c1C` [MEFENAMIC ACID], the figures for the EC50 in series [6] and in series [7] were 61 µM and 16 µM, respectively. The outcome in [8] was Active.

For the molecule `O=C(/C=C/c1ccc(F)cc1)Nc1ccccc1C(=O)O`, the Activity was 13% in [9], 61% in [13] and 37% in series [14]. In [10], the IC50 is 26 µM. Moreover, the outcome in series [11], in series [15] and in series [16] was Active. Besides, the outcome in series [12] and in series [17] was inactive. In [7], the EC50 was 30 µM. Further, the pKa in series [3] was 3.4.

With `O=C(/C=C/c1ccc(Cl)cc1)Nc1ccccc1C(=O)O`, the Activity came out at 7% in series [9], 40% in series [13] and 62% in [14]. Moreover, the outcome (in series [18]; in series [15]; in series [16]; in the series listed under Cavia porcellus) was Active. The IC50 in series [10] is 4 µM. The outcome in series [12] and in series [17] was inactive. Besides, in series [7], the concentration giving a half-maximal response (EC50) was found to be 10 µM. In series [3], this molecule gave a pKa of 3.4.

For the molecule `NC(=O)c1cccc(-c2cccc(OC(=O)NC3CCCCC3)c2)c1` [URB-597], the concentration for a half-maximal effect (EC50) in series [7] amounted to 0.1 µM. Also, the outcome in series [1] was Active.

With `COC(=O)c1ccccc1NC(=O)/C(=C/c1ccccc1)c1ccccc1`, the Activity was 48% in series [2], 51% in [4], 23% in series [19] and 63% in series [5]. In addition, the pKa in series [3] worked out at 13.9.

The values above are taken from ChEMBL document CHEMBL4346663, “N-Cinnamoylanthranilates as human TRPA1 modulators: Structure-activity relationships and channel binding sites” (Eur J Med Chem, 2019).
